Experimental findings from ChEMBL document CHEMBL4834477, “Synthesis and biological evaluation of novel purinyl quinazolinone derivatives as PI3Kδ-specific inhibitors for the treatment of hematologic malignancies” (Bioorg Med Chem, 2021) are described below.

Calls of active or inactive are those of the source. The rule behind the calls is not given here.

One data set deals with SU-DHL-5. Description: Antiproliferative activity against human SU-DHL-5 cells assessed as cell viability at 10 uM by CellTiter-Glo luminescent cell viability assay (reference value: 100%). Type of data set: functional. The note with it: read-out: Activity.
The test system of data set [1] is MOLT-4. Description: Antiproliferative activity against human MOLT-4 cells assessed as cell viability at 20 uM by CellTiter-Glo luminescent cell viability assay (reference value: 100%). It counts as functional. Particulars: read-out: Activity.
The target in data set [2] is T1, Phosphatidylinositol 4,5-bisphosphate 3-kinase catalytic subunit delta isoform (Homo sapiens) (UniProt O00329).
T1 sequence (whole entry): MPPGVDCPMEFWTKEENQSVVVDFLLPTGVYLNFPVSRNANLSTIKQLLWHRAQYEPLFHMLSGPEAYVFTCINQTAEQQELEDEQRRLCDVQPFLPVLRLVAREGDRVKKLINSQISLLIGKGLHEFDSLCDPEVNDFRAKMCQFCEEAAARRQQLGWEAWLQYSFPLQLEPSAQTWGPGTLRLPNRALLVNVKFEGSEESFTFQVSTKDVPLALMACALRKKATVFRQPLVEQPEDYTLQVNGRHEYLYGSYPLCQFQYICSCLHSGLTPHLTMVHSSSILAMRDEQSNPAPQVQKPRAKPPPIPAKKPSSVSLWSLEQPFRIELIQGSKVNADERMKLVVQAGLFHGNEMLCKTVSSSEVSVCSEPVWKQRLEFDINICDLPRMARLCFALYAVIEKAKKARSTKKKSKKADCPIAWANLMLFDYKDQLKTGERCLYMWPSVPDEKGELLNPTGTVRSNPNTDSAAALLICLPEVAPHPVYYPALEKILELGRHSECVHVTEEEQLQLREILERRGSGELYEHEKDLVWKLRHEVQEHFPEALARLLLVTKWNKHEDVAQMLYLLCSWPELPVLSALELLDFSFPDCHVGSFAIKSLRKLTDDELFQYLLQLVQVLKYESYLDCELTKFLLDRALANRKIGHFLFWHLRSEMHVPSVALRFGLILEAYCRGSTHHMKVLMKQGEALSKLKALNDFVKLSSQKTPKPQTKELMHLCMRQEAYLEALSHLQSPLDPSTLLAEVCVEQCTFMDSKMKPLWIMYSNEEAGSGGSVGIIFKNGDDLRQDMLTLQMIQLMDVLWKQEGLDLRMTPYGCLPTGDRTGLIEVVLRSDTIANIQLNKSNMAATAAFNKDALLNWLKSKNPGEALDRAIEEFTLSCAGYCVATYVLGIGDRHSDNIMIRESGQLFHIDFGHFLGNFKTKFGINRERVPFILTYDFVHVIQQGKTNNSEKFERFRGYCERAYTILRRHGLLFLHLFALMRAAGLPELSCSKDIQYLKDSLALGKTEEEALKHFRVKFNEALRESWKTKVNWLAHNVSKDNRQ
Kind of data set: Inhibition of PI3Kdelta in human SU-DHL-5 cells assessed as inhibition of AKT phosphorylation at Ser473 residue at 1 to 5 uM measured after 3 hrs by western blot assay. Type of data set: cell-based. Particulars: dose 1-5 µM. The gist of the method: (§1)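 Treatment lasted 3 h: SUDHL-5 at 1 μM, MOLT-4 at 5 μM. Cells washed twice in cold PBS and lysed. Proteins resolved on 10–12% SDS-PAGE and blotted to PVDF. Probed for p-AKT S473, p-AKT T308, p-S6 and p-4E-BP1, with β-actin as loading control.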

Data set [3] addresses T1, Phosphatidylinositol 4,5-bisphosphate 3-kinase catalytic subunit delta isoform (Homo sapiens). Description: Inhibition of PI3Kdelta in human MOLT-4 cells assessed as inhibition of AKT phosphorylation at Ser473 residue at 1 to 5 uM measured after 3 hrs by western blot assay. Type of data set: cell-based. The note with it: dose 1-5 µM. The gist of the method:
as §1

Data set [4] concerns SU-DHL10. Description: Induction of apoptosis in human SU-DHL-10 cells assessed as viable cells at 20 uM measured after 24 hrs by AnnexinV-FITC/PI staining based flowcytometry method (reference value: 90%). It counts as functional. The note with it: read-out: Activity. A digest of the protocol:
(§2)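 Cells exposed to 20 μM compound for 24 h, washed with cold PBS, and stained with Annexin V-FITC and propidium iodide for 15 min at room temperature. Viable, early apoptotic, late apoptotic and necrotic populations quantified by flow cytometry.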

Data set [5] relates to SU-DHL10. Description: Induction of apoptosis in human SU-DHL-10 cells assessed as early apoptotic cells at 20 uM measured after 24 hrs by AnnexinV-FITC/PI staining based flowcytometry method (reference value: 6.32%). It counts as functional. The gist of the method:
as §2

Data set [6] relates to SU-DHL10. Description: Induction of apoptosis in human SU-DHL-10 cells assessed as late apoptotic cells at 20 uM measured after 24 hrs by AnnexinV-FITC/PI staining based flowcytometry method (reference value: 3.48%). It counts as functional. A digest of the protocol: as §2
Data set [7] relates to SU-DHL10. Kind of data set: Induction of apoptosis in human SU-DHL-10 cells assessed as necrotic cells at 20 uM measured after 24 hrs by AnnexinV-FITC/PI staining based flowcytometry method (reference value: 0.2%). Type of data set: functional. A digest of the protocol: as §2
Data set [8] has as its system MOLT-4. Kind of data set: Induction of apoptosis in human MOLT-4 cells assessed as viable cells at 20 uM measured after 24 hrs by AnnexinV-FITC/PI staining based flowcytometry method (reference value: 95.3%). Type of data set: functional. The note with it: read-out: Activity. A digest of the protocol:
as §2

Data set [9] has as its system MOLT-4. Description: Induction of apoptosis in human MOLT-4 cells assessed as early apoptotic cells at 20 uM measured after 24 hrs by AnnexinV-FITC/PI staining based flowcytometry method (reference value: 2.04%). It counts as functional. The gist of the method: as §2
Data set [10] concerns MOLT-4. Kind of data set: Induction of apoptosis in human MOLT-4 cells assessed as late apoptotic cells at 20 uM measured after 24 hrs by AnnexinV-FITC/PI staining based flowcytometry method (reference value: 2.17%). It counts as functional. The gist of the method: as §2
The subject of data set [11] is MOLT-4. Description: Induction of apoptosis in human MOLT-4 cells assessed as necrotic cells at 20 uM measured after 24 hrs by AnnexinV-FITC/PI staining based flowcytometry method (reference value: 0.51%). Type of data set: functional. A digest of the protocol:
as §2

Data set [12] concerns MOLT-4. Description: Antitumour activity against human MOLT-4 cells xenografted in Balb/c nude mouse assessed as inhibition of tumour growth at 10 mg/kg, po administered via gavage qd for 57 days. It counts as functional. Particulars: dose 10.0 mg/kg/day, time 57.0 day. The gist of the method:
(§3)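 MOLT-4 cells (2×10^6 in 0.1 mL D-PBS) implanted subcutaneously on the back of BALB/c-nude mice. Once tumours grew, mice were dosed daily by oral gavage at 10 mg/kg for 57 consecutive days. Tumours measured by caliper, with volume = ½ × […]. Body weight was tracked over the same period.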

Data set [13] is described as follows: Toxicity in Balb/c nude mouse xenografted with human MOLT-4 cells assessed as changes in body weight at 10 mg/kg, po administered via gavage qd for 57 days. Type of data set: organism-based. The note with it: in vivo, 1368 h, dose 10 mg/kg/day, time 57 day. The gist of the method:
as §3

Data set [14] is described as follows: AUC (last) in Sprague-Dawley rat at 3 mg/kg, po measured for 24 hrs by LC-MS/MS analysis. Type of data set: ADME, organism-based. Further details: route oral, time 24 hrs, dose 3 mg/kg. The note with it: in vivo. A digest of the protocol: (§4)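 Sprague-Dawley rats dosed orally at 1 or 3 mg/kg, three animals per group. Blood sampled at 0.25, 0.5, 1, 2, 4, 8 and 24 h post-dose. Plasma separated by centrifugation, extracted and quantified by LC-MS/MS. PK parameters (Cmax, AUClast, Tmax, t1/2) derived by non-compartmental software.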

Data set [15] is described as follows: Cmax in Sprague-Dawley rat at 3 mg/kg, po measured for 24 hrs by LC-MS/MS analysis. Type of data set: ADME, organism-based. Further details: route oral, time 24 hrs, dose 3 mg/kg. The note with it: in vivo. A digest of the protocol: as §4
Data set [16] can be described thus: Tmax in Sprague-Dawley rat at 3 mg/kg, po measured for 24 hrs by LC-MS/MS analysis. Type of data set: ADME, organism-based. Particulars: in vivo. A digest of the protocol:
as §4

Data set [17] can be described thus: Half life in Sprague-Dawley rat at 3 mg/kg, po measured for 24 hrs by LC-MS/MS analysis. It counts as ADME, organism-based. The note with it: in vivo. The gist of the method:
as §4

Data set [18] is described as follows: Cytotoxicity against human MRC5 cells assessed as inhibition of cell viability at 20 uM measured after 48 hrs by MTT assay. It counts as cell-based. Particulars: read-out: INH. The gist of the method:
(§5)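 MTT assay in MRC-5 cells seeded at 2×10^6 cells/mL. Compound given in 1% FBS EMEM for 48 h at 37 °C in CO2. MTT solution then added for 3 h at 37 °C. Medium removed and formazan dissolved in DMSO.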

For the next data set, the system named is MRC5. Kind of data set: Cytotoxicity against human MRC5 cells assessed as inhibition of cell viability measured after 48 hrs by MTT assay. It counts as cell-based. Particulars: MRC5, 48 h. A digest of the protocol:
as §5

Data set [19] has as its target T1, Phosphatidylinositol 4,5-bisphosphate 3-kinase catalytic subunit delta isoform (Homo sapiens). Description: Inhibition of PI3Kdelta in human SU-DHL-5 cells assessed as inhibition of AKT phosphorylation at Thr308 residue at 1 to 5 uM measured after 3 hrs by western blot assay. It counts as cell-based. Particulars: dose 1-5 µM. A digest of the protocol:
as §1

For data set [20] the target is unchanged. Description: Inhibition of PI3Kdelta in human MOLT-4 cells assessed as inhibition of AKT phosphorylation at Thr308 residue at 1 to 5 uM measured after 3 hrs by western blot assay. Particulars: dose 1-5 µM. Type of data set: cell-based. The gist of the method:
as §1

Regarding `CC[C@H](Nc1ncnc2[nH]cnc12)c1nc2cccc(F)c2c(=O)n1-c1ccccc1` [IDELALISIB], in the data set with SU-DHL-5, the viability at 10 µM was 41.3%. Further, the viability at 20 µM in the data set with MOLT-4 [1] came to 74.6%; with SU-DHL10 [4], 12.2%; in the data set with MOLT-4 [8] it was 56.5%. Moreover, the inhibition result (in data set [2]; in data set [3]; in the data set on MOLT-4 [12]; in [19]; in data set [20]) was “Active” in each case. Besides, the Activity with SU-DHL10 [5] was 55.7%; with SU-DHL10 [6] it was 30.4%; in the data set on SU-DHL10 [7], 1.7%; with MOLT-4 [9] it was 19.2%; with MOLT-4 [10] it was 22%; with MOLT-4 [11], 2.34%. For the same compound, the Activity result in data set [13] is “Non-Toxic”. In data set [14], this compound registered an AUC(0-t) at 24 h of 202 ng·h/mL. The peak level in data set [15] (Cmax) was 53 ng/mL. For the same compound, the Tmax in data set [16] worked out at 30 min. Besides, the half-life in [17] was 162 min. Also, the cytotoxicity at 48 h, 20 µM in [18] was determined as 18.4%. The IC50 with MRC5 is above 100 µM.
